The source of these data is ChEMBL document CHEMBL3525925, “In vitro studies on the oxidative metabolism of 20(s)-ginsenoside Rh2 in human, monkey, dog, rat, and mouse liver microsomes, and human liver s9” (Drug Metab Dispos, 2012).

A short description of data set [1]: Oral bioavailability in Wistar rat at 25 mg/kg. The following applies: in vivo. The format is ADME, organism-based.
Data set [2] concerns the target Cytochrome P450 2C19 (Homo sapiens, UniProt P33261). As to the kind of experiment: Drug metabolism in human recombinant CYP2C19 mediated oxidative metabolism at 10 uM. The settings on record: recombinant enzyme. The format is ADME. The method, boiled down: (§1)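 Recombinant human P450 at 50 nM incubated with 10 µM Rh2 and 2 mM NADPH in 100 mM potassium phosphate pH 7.4, 37°C, 60 min; ice-cold acetonitrile stop; duplicates; metabolites detected by LC/ion-trap MSn.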

Data set [3] deals with Cytochrome P450 2D6 (Homo sapiens, UniProt P10635). As to the kind of experiment: Drug metabolism in human recombinant CYP2D6 mediated oxidative metabolism at 10 uM. Type of data set: ADME. The settings on record: recombinant enzyme. In outline: as §1
A short description of data set [4]: Drug excretion in rat bile at 50 mg/kg, po. On the set-up: dose 50 mg/kg, route oral. The settings on record: read-out: Drug excretion. The format is ADME, organism-based.
For data set [5], the target named is T1, Cytochrome P450 4A11 (Homo sapiens, UniProt Q02928).
T1 sequence (Q02928 whole entry): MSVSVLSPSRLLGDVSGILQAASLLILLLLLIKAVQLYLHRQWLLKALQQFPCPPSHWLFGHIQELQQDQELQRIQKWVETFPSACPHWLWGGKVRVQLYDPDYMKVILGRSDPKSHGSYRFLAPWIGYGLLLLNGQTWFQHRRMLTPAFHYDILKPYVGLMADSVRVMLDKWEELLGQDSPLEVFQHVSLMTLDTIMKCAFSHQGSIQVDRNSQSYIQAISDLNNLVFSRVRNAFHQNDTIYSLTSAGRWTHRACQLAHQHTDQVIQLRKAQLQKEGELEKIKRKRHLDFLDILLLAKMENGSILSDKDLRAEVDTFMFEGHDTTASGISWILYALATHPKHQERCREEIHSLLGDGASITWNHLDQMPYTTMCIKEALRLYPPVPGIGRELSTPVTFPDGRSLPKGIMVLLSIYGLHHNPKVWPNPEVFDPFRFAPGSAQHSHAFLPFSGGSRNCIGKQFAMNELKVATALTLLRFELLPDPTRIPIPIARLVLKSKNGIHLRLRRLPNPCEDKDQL
As to the kind of experiment: Drug metabolism in human recombinant CYP4A11 mediated oxidative metabolism at 10 uM. The settings on record: recombinant enzyme. Type of data set: ADME. In outline:
as §1

The target in data set [6] is T2, Cytochrome P450 2C8 (Homo sapiens, UniProt P10632).
T2 sequence (P10632 whole entry): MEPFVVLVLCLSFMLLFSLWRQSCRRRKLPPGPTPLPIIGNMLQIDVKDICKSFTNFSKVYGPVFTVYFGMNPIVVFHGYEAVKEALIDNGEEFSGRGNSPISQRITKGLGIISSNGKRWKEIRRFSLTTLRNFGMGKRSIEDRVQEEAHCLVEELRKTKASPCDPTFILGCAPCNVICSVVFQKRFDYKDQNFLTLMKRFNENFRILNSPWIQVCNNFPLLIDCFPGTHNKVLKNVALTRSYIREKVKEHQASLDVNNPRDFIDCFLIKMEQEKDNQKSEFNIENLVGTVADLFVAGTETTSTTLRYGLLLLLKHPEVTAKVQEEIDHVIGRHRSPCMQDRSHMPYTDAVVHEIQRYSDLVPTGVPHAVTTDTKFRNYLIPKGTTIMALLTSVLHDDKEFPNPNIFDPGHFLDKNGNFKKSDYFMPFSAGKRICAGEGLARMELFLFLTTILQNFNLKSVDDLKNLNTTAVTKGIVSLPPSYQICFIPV
The data set is described as follows: Drug metabolism in human recombinant CYP2C8 mediated oxidative metabolism at 10 uM. Type of data set: ADME. The following applies: recombinant enzyme. The method, boiled down:
as §1

Data set [7] concerns the target Cytochrome P450 2C9 (Homo sapiens, UniProt P11712). The data set is described as follows: Drug metabolism in human recombinant CYP2C9 mediated oxidative metabolism at 10 uM. Type of data set: ADME. The following applies: recombinant enzyme. In outline:
as §1

In data set [8] the test system is Liver microsome. The data set is described as follows: Drug metabolism in human liver microsomes assessed as oxidative metabolism at 10 uM in presence of 0.4 uM ticlopidine CYP2B6/CYP2C19 inhibitor. The format is ADME. In outline: (§2)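 Pooled human liver microsomes (1 mg/ml, mixed-gender, 50 donors), 10 µM Rh2, 2 mM NADPH and selective inhibitor in 100 mM potassium phosphate pH 7.4; 37°C, 60 min; ice-cold acetonitrile stop; uninhibited controls; duplicates; formation of M1-2, M1-3 and M1-4+M1-5 quantified by LC/ion-trap MSn.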

The nature of data set [9]: Drug metabolism in cynomolgus monkey liver microsomes assessed as (24S,25)-epoxydamma-rane-12,20-diol-3-beta-D-glucopyranoside formation at 10 uM after 1 hr by LC/MS analysis in presence of GSH. Type of data set: ADME, Macaca fascicularis. The method, boiled down: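 Male cynomolgus monkey liver microsomes (1 mg/ml) with 10 µM Rh2, 2 mM GSH and 2 mM NADPH in 100 mM potassium phosphate pH 7.4, 37°C, 60 min after 3 min preincubation; microsomes start reaction; ice-cold acetonitrile stop; no-NADPH controls; duplicates; LC/ion-trap MSn detection.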

Data set [10] deals with T3, Cytochrome P450 1A2 (Homo sapiens, UniProt P05177).
T3 sequence (P05177 whole entry): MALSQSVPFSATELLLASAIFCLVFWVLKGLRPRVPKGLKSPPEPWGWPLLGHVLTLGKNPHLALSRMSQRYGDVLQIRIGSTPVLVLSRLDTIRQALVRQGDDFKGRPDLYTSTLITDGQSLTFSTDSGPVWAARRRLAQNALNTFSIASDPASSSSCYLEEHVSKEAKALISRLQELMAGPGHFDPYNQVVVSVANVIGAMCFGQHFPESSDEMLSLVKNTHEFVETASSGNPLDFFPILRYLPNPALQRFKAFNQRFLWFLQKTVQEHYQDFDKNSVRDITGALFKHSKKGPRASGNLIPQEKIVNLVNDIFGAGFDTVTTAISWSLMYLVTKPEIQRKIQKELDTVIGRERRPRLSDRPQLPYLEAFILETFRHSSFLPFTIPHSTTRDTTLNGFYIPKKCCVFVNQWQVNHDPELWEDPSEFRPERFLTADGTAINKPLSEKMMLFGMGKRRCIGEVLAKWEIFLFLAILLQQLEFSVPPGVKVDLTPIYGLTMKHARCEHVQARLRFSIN
As to the kind of experiment: Drug metabolism in human recombinant CYP1A2 mediated oxidative metabolism at 10 uM. The format is ADME. The settings on record: recombinant enzyme. In outline: as §1

Data set [11] has as its system Liver. The data set is described as follows: Drug uptake in rat liver at 50 mg/kg, po. Type of data set: ADME, organism-based. Further details: dose 50 mg/kg, route oral. The settings on record: in vivo, read-out: Drug uptake.
The subject of data set [12] is Liver microsome. The data set is described as follows: Drug metabolism in human liver microsomes assessed as oxidative metabolism at 10 uM in presence of 1 uM sulfaphenazole CYP2C9 inhibitor. Type of data set: ADME. The method, boiled down: as §2
In data set [13] the test system is Liver microsome. As to the kind of experiment: Drug metabolism in human liver microsomes assessed as oxidative metabolism at 10 uM in presence of 0.1 uM alpha-naphthoflavone CYP1A2 inhibitor. The format is ADME. The method, boiled down:
as §2

Chain of Cytochrome P450 2C19 (P33261 whole entry): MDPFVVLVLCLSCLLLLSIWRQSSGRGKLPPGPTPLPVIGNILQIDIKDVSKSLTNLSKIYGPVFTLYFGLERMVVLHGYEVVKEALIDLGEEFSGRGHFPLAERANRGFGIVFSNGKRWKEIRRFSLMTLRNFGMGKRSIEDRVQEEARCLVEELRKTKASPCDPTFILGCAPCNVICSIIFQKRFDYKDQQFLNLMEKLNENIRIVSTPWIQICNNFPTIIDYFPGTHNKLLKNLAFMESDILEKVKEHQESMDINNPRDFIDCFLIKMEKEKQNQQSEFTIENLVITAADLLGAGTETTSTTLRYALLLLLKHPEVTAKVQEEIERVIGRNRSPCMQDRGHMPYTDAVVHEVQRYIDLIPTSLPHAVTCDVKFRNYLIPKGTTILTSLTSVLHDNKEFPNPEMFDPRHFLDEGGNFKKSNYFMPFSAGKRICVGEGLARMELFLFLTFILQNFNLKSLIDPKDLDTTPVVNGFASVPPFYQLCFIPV
Chain of Cytochrome P450 2D6 (P10635 whole entry): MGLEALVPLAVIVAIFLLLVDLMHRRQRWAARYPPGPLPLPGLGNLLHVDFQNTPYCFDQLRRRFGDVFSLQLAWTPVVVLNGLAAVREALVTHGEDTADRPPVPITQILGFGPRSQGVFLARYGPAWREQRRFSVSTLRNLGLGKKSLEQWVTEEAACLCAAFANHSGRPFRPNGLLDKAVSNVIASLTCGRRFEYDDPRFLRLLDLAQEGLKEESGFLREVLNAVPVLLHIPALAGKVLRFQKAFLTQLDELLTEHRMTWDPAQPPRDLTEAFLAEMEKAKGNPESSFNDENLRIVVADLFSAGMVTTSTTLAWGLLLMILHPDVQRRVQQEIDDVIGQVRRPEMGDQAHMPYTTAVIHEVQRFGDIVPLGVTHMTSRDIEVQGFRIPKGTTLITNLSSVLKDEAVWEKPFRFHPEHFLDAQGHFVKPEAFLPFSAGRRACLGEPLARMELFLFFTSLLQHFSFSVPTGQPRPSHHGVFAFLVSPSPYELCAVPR
Chain of Cytochrome P450 2C9 (P11712 whole entry): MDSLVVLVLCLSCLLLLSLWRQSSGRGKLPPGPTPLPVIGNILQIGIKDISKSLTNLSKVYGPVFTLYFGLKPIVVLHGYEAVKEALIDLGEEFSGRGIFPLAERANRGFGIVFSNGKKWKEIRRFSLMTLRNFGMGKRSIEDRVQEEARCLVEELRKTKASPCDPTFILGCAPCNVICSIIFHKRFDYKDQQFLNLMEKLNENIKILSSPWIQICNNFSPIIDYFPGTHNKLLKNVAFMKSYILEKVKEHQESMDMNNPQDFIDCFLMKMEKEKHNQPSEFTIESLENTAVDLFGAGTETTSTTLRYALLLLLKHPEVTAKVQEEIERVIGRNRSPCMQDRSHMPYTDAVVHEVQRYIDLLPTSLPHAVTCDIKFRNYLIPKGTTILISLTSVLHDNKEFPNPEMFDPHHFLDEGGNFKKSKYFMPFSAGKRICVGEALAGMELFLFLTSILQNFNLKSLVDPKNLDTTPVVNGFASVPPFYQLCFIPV

In data set [1], `CC(C)=CCC[C@](C)(O)[C@H]1CC[C@]2(C)[C@@H]1[C@H](O)C[C@@H]1[C@@]3(C)CC[C@H](O[C@@H]4O[C@H](CO)[C@@H](O)[C@H](O)[C@H]4O)C(C)(C)[C@@H]3CC[C@]12C` [GINSENOSIDE RH2] gave a bioavailability of 28%. The Drug metabolism result in data set [2] is listed as “metabolite_not_detected”; in data set [3], “metabolite_not_detected”; in data set [5], “metabolite_not_detected”; in data set [6], “metabolite_not_detected”; in data set [7] it was “metabolite_not_detected”; in [8], “metabolite_detected”. Moreover, the Drug metabolism entry was “metabolite_detected” in data set [9], “metabolite_not_detected” in data set [10], “metabolite_detected” in data set [12] and “metabolite_detected” in data set [13]. The dose excreted in [4] was less than 10%. In addition, the concentration in [11] turned out to be 60 µM.
